# According to ChEMBL document CHEMBL3872217, “Structure-guided discovery of thiazolidine-2,4-dione derivatives as a novel class of Leishmania major pteridine reductase 1 inhibitors” (Eur J Med Chem, 2016):
# Active and inactive are the calls of the source. No cut-off for these calls is given here.
# What was measured:
# [1] = biological target: T1, Pteridine reductase 1 (Leishmania major) (UniProt Q01782); experiment: Binding affinity to Leishmania major recombinant N-terminal hexa-His tagged PTR1 expressed in Escherichia coli BL21(DE3) assessed as change in melting temperature at 50 uM at pH 4.7 by SYPRO orange dye based thermal shift assay
# T1 sequence (whole entry): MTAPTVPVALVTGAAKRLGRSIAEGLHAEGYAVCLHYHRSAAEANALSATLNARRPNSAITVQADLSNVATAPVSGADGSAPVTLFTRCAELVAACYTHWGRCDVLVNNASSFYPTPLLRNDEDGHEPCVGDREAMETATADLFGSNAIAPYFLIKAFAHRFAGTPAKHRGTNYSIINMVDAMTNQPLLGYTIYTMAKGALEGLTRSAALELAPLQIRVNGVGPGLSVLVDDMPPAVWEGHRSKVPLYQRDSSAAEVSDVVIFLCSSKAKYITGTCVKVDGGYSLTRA
# In short: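 Recombinant LmPTR1 from E. coli BL21(DE3) with pET-LmPTR1, Ni-NTA purified. Protein 5 μM in 50 mM sodium acetate pH 4.7 with SYPRO Orange (excitation 492, emission 610 nm); compound 50 μM from 1 mM DMSO stock; reference wells with DMSO only. Melt 25–85 °C at 1 °C per min; Tm from Boltzmann sigmoidal fit; triplicate; ΔTm compared by Kruskal-Wallis.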
# [2] = biological target: T1, Pteridine reductase 1 (Leishmania major); experiment: Inhibition of Leishmania major recombinant N-terminal hexa-His tagged PTR1 catalytic activity expressed in Escherichia coli BL21(DE3) at 50 uM using biopterin as substrate measured for 60 sec in presence of NADPH by UV-visible spectrophotometric method relative to control
# Pteridine reductase 1 = biological target: T2, Pteridine reductase 1 (Leishmania major, UniProt Q01782); experiment: Inhibition of Leishmania major recombinant N-terminal hexa-His tagged PTR1 catalytic activity expressed in Escherichia coli BL21(DE3) using biopterin as substrate measured for 60 sec in presence of NADPH by UV-visible spectrophotometric method relative to control
# T2 sequence (Q01782 whole entry): T1 sequence (whole entry)
# In short: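 Spectrophotometric assay at 30 °C with purified recombinant LmPTR1 at 0.2 μM in 20 mM sodium citrate pH 4.7, with NADPH and biopterin cofactor/substrate. Compound added in 5% DMSO (v/v). NADPH consumption followed as the drop in absorbance at 340 nm over 60 s; triplicate. IC50 by non-linear regression over at least six inhibitor concentrations.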
# [3] = biological target: T1, Pteridine reductase 1 (Leishmania major); experiment: Effect on thermal stability of Leishmania major recombinant N-terminal hexa-His tagged PTR1 expressed in Escherichia coli BL21(DE3) by SYPRO orange dye based thermal shift assay
# In short: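 Dose-response thermal stability run on Ni-NTA purified LmPTR1 (expressed from pET-LmPTR1 in E. coli BL21(DE3)) at 5 μM in 50 mM sodium acetate pH 4.7 with SYPRO Orange. Excitation 492 nm and emission 610 nm; ramp 25–85 °C, 1 °C per min. Tm taken from a Boltzmann sigmoidal fit against DMSO reference wells; done in triplicate.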
# [4] = biological target: T1, Pteridine reductase 1 (Leishmania major); experiment: Noncompetitive inhibition of Leishmania major recombinant N-terminal hexa-His tagged PTR1 catalytic activity expressed in Escherichia coli BL21(DE3) at 25 to 45 uM at pH 4.7 in presence of saturating concentration of biopterin and varying levels of NADPH by double-reciprocal plot analysis
# In short: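 Inhibition mode measured under the 340 nm kinetic conditions (0.2 μM LmPTR1, 20 mM sodium citrate pH 4.7, 30 °C, 60 s). Biopterin held at saturating 40 μM; NADPH varied over 5.0, 7.5, 10.0, 20.0 and 40.0 μM at two fixed inhibitor concentrations. Analysed by double-reciprocal plots; means of at least three experiments.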
# [5] = biological target: T1, Pteridine reductase 1 (Leishmania major); experiment: Noncompetitive inhibition of Leishmania major recombinant N-terminal hexa-His tagged PTR1 catalytic activity expressed in Escherichia coli BL21(DE3) assessed as decrease in thermal shift stabilization at 50 uM at pH 4.7 in presence of varying levels of NADPH and constant biopterin substrate concentration by SYPRO orange dye based assay
# In short: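 Inhibition type probed by repeating the TSA screen (5 μM LmPTR1, 50 mM sodium acetate pH 4.7, SYPRO Orange, compound 50 μM) while varying NADPH at 0.0, 3.0, 6.25, 12.5 and 50 μM. Triplicate; ΔTm values compared by Kruskal-Wallis non-parametric ANOVA.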
Compound,ΔTm [1] [°C],inhibition [2],IC50 (Pteridine reductase 1) [µM],Activity [3] [µM],inhibition [4],inhibition [5]
O=C1NC(=O)/C(=C/c2ccc(Cl)c(Cl)c2)S1,3.01,–,–,–,–,–
O=C1NC(=O)/C(=C/c2c(Cl)cccc2Cl)S1,< 1,–,–,–,–,–
COc1ccc(Br)c(/C=C2\SC(=O)NC2=O)c1,> 1,–,–,–,–,–
O=C1NC(=O)/C(=C/c2c(F)cccc2Br)S1,1.7,36%,589,–,–,–

# The remaining lines, values ahead:
ΔTm [1] [°C],inhibition [2],IC50 (Pteridine reductase 1) [µM],Activity [3] [µM],inhibition [4],inhibition [5],Compound
> 1,Active,75.9,> 200,–,–,O=C1NC(=O)/C(=C/c2cc(Cl)ccc2O)S1
> 1,–,–,–,–,–,O=C1NC(=O)/C(=C/c2ccc(Cl)cc2Cl)S1
11,Active,44.7,> 200,Active,Active,O=C1NC(=O)/C(=C/c2cc(Cl)cc(Br)c2O)S1
